{"source": "paper PMC5704914", "about": "(Biochemistry, 2017)", "molecules": {"B1": {"name": "SR234EF: C-terminal four EF hands preceded by three spectrin repeats of α-actinin-1 (AAs 391-892) (protein)", "chain": "RLDHLAEKFRQKASIHEAWTDGKEAMLRQKDYETATLSEIKALLKKHEAFESDLAAHQDRVEQIAAIAQELNELDYYDSPSVNARCQKICDQWDNLGALTQKRREALERTEKLLETIDQLYLEYAKRAAPFNNWMEGAMEDLQDTFIVHTIEEIQGLTTAHEQFKATLPDADKERLAILGIHNEVSKIVQTYHVNMAGTNPYTTITPQEINGKWDHVRQLVPRRDQALTEEHARQQHNERLRKQFGAQANVIGPWIQTKMEEIGRISIEMHGTLEDQLSHLRQYEKSIVNYKPKIDQLEGDHQLIQEALIFDNKHTNYTMEHIRVGWEQLLTTIARTINEVENQILTRDAKGISQEQMNEFRASFNHFDRDHSGTLGPEEFKACLISLGYDIGNDPQGEAEFARIMSIVDPNRLGVVTFQAFIDFMSRETADTDTADQVMASFKILAGDKNYITMDELRRELPPDQAEYCIARMAPYTGPDSVPGALDYMSFSTALYGESDL", "modifications": "left off: Gal4 activation domain, end not stated, kept"}}, "test_system": "α11.2 AAs 1506-1871", "assay": "Yeast two-hybrid interaction of α-actinin-1 fragments with α11.2 C-terminus", "assay_type": "binding, rabbit", "details": "α-actinin-1 prey in pGADT7; X-α-Gal", "outline": "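Bait plasmids (α11.2 C-terminal fragments) and α-actinin-1 full-length or fragment prey (Gal4 activation domain, pGADT7) were co-transformed into Y2H Gold yeast. Co-transformants were selected on Leu−/Trp− plates with X-α-Gal, then colonies were replated onto Leu/Trp/His/Ade quadruple-dropout plates plus X-α-Gal to score interaction.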", "data": [{"molecule": "B1", "values": [{"measurement": "interaction of α-actinin-1 polypeptide with α11.2 AAs 1506-1871 (Y2H)", "result": "consistently strong interaction readouts"}]}]}
